Measured values from ChEMBL document CHEMBL4354879, “Bioisosteric Discovery of NPA101.3, a Second-Generation RET/VEGFR2 Inhibitor Optimized for Single-Agent Polypharmacology” (J Med Chem, 2020).
Active and inactive are the calls of the source. The rule behind the calls is not given here.

What was measured:
[1] = test system: Proto-oncogene tyrosine-protein kinase receptor Ret (Homo sapiens), P07949 [C634R]; experiment: Inhibition of RET isoform 9 C634R mutant (unknown origin) expressed in rat Rat1 assessed as reduction in RET phosphorylation at Y905 residue at 3 nM measured after 2 hrs by Western blot analysis; format: cell-based
Proto-oncogene tyrosine-protein kinase receptor Ret (Homo sapiens), P07949 [C634R], sequence (P07949 whole entry C634R, canonical isoform): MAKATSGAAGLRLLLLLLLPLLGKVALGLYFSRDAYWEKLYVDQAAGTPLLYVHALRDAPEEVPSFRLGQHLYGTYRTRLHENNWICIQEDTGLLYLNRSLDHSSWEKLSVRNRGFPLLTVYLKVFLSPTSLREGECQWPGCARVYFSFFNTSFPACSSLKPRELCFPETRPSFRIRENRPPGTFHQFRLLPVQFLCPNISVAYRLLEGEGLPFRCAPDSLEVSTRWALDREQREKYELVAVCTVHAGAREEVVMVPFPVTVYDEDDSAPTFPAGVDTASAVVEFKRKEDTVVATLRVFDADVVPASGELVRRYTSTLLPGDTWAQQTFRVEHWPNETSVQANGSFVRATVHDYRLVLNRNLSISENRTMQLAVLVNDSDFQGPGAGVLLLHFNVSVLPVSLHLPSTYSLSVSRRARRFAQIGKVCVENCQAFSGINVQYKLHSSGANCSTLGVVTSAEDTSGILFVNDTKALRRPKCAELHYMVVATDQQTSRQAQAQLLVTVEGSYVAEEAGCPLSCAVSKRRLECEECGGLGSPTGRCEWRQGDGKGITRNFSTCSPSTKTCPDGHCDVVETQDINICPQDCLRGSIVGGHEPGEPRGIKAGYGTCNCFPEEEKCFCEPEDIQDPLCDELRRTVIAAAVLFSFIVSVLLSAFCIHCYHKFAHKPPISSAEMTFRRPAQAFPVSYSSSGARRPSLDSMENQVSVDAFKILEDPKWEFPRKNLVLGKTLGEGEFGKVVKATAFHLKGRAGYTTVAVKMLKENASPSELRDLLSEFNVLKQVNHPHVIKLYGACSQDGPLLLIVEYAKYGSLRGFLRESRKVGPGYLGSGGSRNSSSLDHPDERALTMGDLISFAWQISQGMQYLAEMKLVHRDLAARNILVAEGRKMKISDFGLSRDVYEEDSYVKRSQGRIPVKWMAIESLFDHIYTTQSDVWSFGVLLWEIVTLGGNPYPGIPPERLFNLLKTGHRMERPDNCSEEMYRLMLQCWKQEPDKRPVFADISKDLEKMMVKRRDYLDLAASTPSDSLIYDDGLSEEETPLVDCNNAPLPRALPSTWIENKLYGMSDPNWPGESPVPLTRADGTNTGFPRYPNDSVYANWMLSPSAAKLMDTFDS
Method in brief: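 RAT1 fibroblasts expressing RET-9 C634R, serum-starved, treated 2 h with 0.1–10.0 nM; 50 μg lysate blotted for RET pY905 and pY1062, normalized to total RET; ECL detection.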

[2] = test system: Proto-oncogene tyrosine-protein kinase receptor Ret (Homo sapiens), P07949 [V804L]; experiment: Inhibition of RET isoform 9 V804L mutant (unknown origin) expressed in rat Rat1 assessed as reduction in RET phosphorylation at Y905 residue at 1 to 100 nM measured after 2 hrs by Western blot analysis; format: cell-based
Proto-oncogene tyrosine-protein kinase receptor Ret (Homo sapiens), P07949 [V804L], sequence (P07949 whole entry V804L, canonical isoform): as the sequence (P07949 whole entry C634R, canonical isoform) above, with R634C, V804L counted along it
Method in brief: (§1)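 Serum-starved RAT1 (RET point mutants) or NIH3T3 (RET rearrangements) cells expressing short RET-9 isoform, treated 2 h; 50 μg total lysate immunoblotted with anti-phospho-Y1062 and anti-phospho-Y905 RET antibodies, normalized to total RET; ECL detection. Compound from 50 mM DMSO stock diluted in growth medium.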

[3] = test system: Proto-oncogene tyrosine-protein kinase receptor Ret (Homo sapiens), P07949 [M918T]; experiment: Inhibition of RET isoform 9 M918T mutant (unknown origin) expressed in rat Rat1 assessed as reduction in RET phosphorylation at Y1062 residue at 1 to 100 nM measured after 2 hrs by Western blot analysis; format: cell-based; method in brief: as §1
Proto-oncogene tyrosine-protein kinase receptor Ret (Homo sapiens), P07949 [M918T], sequence (P07949 whole entry M918T, canonical isoform): as the sequence (P07949 whole entry C634R, canonical isoform) above, with R634C, M918T counted along it

Homo sapiens [4] = species: Homo sapiens; experiment: Inhibition of CCDC6/RET isoform 9 (unknown origin) expressed in mouse NIH/3T3 cells assessed as reduction in RET phosphorylation at Y1062 residue at 1 to 100 nM measured after 2 hrs by Western blot analysis; format: cell-based; method in brief: as §1
[5] = test system: Proto-oncogene tyrosine-protein kinase receptor Ret (Homo sapiens), P07949 [M918T]; experiment: Inhibition of Ret isoform 9 M918T mutant in human MZ-CRC-1 cells assessed as reduction in phosphorylation at Y1062 residue at 0.3 to 30 nM measured after 2 hrs by Western blot analysis; format: cell-based
[6] = test system: Proto-oncogene tyrosine-protein kinase receptor Ret (Homo sapiens), P07949 [C634W]; experiment: Inhibition of Ret isoform 9 C634W mutant in human TT cells assessed as reduction in SHC phosphorylation at 0.3 to 30 nM measured after 2 hrs by Western blot analysis; format: cell-based
Proto-oncogene tyrosine-protein kinase receptor Ret (Homo sapiens), P07949 [C634W], sequence (P07949 whole entry C634W, canonical isoform): as the sequence (P07949 whole entry C634R, canonical isoform) above, with R634W counted along it

[7] = test system: Proto-oncogene tyrosine-protein kinase receptor Ret (Homo sapiens), P07949 [M918T]; experiment: Inhibition of Ret isoform 9 M918T mutant in human MZ-CRC-1 cells assessed as reduction in SHC phosphorylation at 0.3 to 30 nM measured after 2 hrs by Western blot analysis; format: cell-based
Homo sapiens [8] = species: Homo sapiens; experiment: Effect on MAPK phosphorylation in RET deficient human Nthy-ori 3-1 cells at 1 to 100 nM measured after 2 hrs by western blot analysis
A549 = experiment: Effect on MAPK phosphorylation in RET deficient human A549 cells at 1 to 100 nM measured after 2 hrs by western blot analysis; format: cell-based
[9] = test system: Proto-oncogene tyrosine-protein kinase receptor Ret (Homo sapiens), P07949 [M918T]; experiment: Inhibition of RET […] M918T mutant (unknown origin) expressed in mouse BAF3 cells assessed as reduction in RET phosphorylation at Y905 residue at 0.3 to 30 nM measured after 2 hrs by Western blot analysis; format: cell-based
Method in brief: (§2)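 Ba/F3 cells stably expressing long-isoform RET-51 mutants (electroporation), cultured in RPMI/10% FCS without IL-3; RET phosphorylation read by Western blot with anti-phospho-Y905 and anti-phospho-Y1062 antibodies, ECL detection.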

[10] = test system: Proto-oncogene tyrosine-protein kinase receptor Ret (Homo sapiens), P07949 [C634R]; experiment: Inhibition of RET […] C634R mutant (unknown origin) expressed in mouse BAF3 cells assessed as reduction in RET phosphorylation at Y1062 residue at 0.3 to 30 nM measured after 2 hrs by Western blot analysis; format: cell-based; method in brief: as §2
[11] = test system: Proto-oncogene tyrosine-protein kinase receptor Ret (Homo sapiens), P07949 [M918T]; experiment: Inhibition of RET […] M918T mutant (unknown origin) expressed in mouse BAF3 cells assessed as reduction in RET phosphorylation at Y1062 residue at 0.3 to 30 nM measured after 2 hrs by Western blot analysis; format: cell-based; method in brief: as §2
[12] = test system: GTPase HRas (Homo sapiens), P01112 [G12V]; experiment: Inhibition of HRAS G12V mutant (unknown origin) expressed in mouse NIH/3T3 cells assessed as reduction in cell proliferation up to 100 nM supplemented with fresh medium containing compound for every 2 to 3 days measured at 2 days interval during compound dosing; format: cell-based
GTPase HRas (Homo sapiens), P01112 [G12V], sequence (P01112 whole entry G12V): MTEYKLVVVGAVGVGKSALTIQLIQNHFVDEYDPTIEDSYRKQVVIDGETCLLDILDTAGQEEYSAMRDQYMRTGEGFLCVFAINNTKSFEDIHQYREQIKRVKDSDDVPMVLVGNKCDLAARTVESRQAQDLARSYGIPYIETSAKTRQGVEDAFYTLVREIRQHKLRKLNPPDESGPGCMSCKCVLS
Method in brief: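 NIH3T3 transformants seeded 10000/well in 2% calf serum; next day drug or vehicle added, medium changed every 2–3 days; cells counted every 2 days; IC50 from curve fit of last-day counts.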

Mus musculus [13] = experiment: In vivo inhibition of RET isoform 9 C634R mutant transfected in mouse NIH/3T3 cells implanted BALB/c nu/nu mouse assessed as reduction in RET phosphorylation at Y1062 residue in tumor at 1 mg/kg, po administered once daily via gavage for 3 days measured 3 hrs post-last dose by Western blot analysis; format: functional, organism-based
[14] = Drug metabolism in BALB/c nu/nu mouse assessed as formation of demethylated metabolite at 10 mg/kg, po measured after 1 to 4 hrs by LC-MS analysis; format: ADME, organism-based; settings: in vivo
[15] = Toxicity in BALB/c nu/nu mouse assessed as change in alkaline phosphatase level at 10 mg/kg, po administered daily for 7 days; format: organism-based; settings: in vivo, 168 h
Method in brief: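 Mice dosed orally with 10 mg/kg/day for 7 days; standard blood markers of organ damage measured.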

[16] = Toxicity in BALB/c nu/nu mouse assessed as change in glucose level at 10 mg/kg, po administered daily for 7 days; format: organism-based; settings: in vivo, 168 h
[17] = Toxicity in BALB/c nu/nu mouse assessed as change in total protein level at 10 mg/kg, po administered daily for 7 days; format: organism-based; settings: in vivo, 168 h
Mus musculus [18] = experiment: In vivo inhibition of RET isoform 9 C634Y mutant transfected in mouse NIH/3T3 cells implanted BALB/c nu/nu mouse assessed as reduction in MAPK phosphorylation in tumor at 1 mg/kg, po administered once daily via gavage for 3 days measured 3 hrs post-last dose by Western blot analysis

inhibition [1]: 100% | inhibition [2]: Active | inhibition [3]: Active | inhibition [5]: Active | inhibition [6]: Active | inhibition [7]: Active | Activity (Homo sapiens [8]): inactive | inhibition [9]: Active | inhibition [10]: Active | inhibition [11]: Active | inhibition [12]: inactive | Drug metabolism [14]: Metabolite_Notdetected
Compound: CC(C)(C)c1cc(NC(=O)Cc2ccc(-n3cnc4cc(-c5ccc(S(C)(=O)=O)cc5)ccc43)cc2)no1
inhibition (Homo sapiens [4]): Active | Activity (A549): inactive | inhibition (Mus musculus [13]): Active | Activity [15]: Non-Toxic | Activity [16]: Non-Toxic | Activity [17]: Non-Toxic | inhibition (Mus musculus [18]): Active
